Series [1] is described as follows: Antiplatelet activity in rabbit platelets assessed as inhibition of ADP-induced platelet aggregation at 200 uM by aggregometer. It counts as functional, Oryctolagus cuniculus. On the set-up: scale not given: the % may be the effect or the level left. In short, it runs like this: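 Rabbit blood anticoagulated with 3.8% trisodium citrate (0.3 ml per 2.7 ml blood). ADP and compound (200 µM) added in sequence, with blank and ADP-control cuvettes. Platelet-rich plasma from 270 g/5 min spin, platelet-poor plasma from 1000 g/10 min spin. Aggregation read on aggregometer and reported as mean aggregation rate A% (n = 6).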

In series [2] the test system is ECV-304. The series can be described thus: Protection against hydrogen peroxide-induced cell damage in human ECV304 cells treated 30 mins before hydrogen peroxide challenge measured after 6 hrs. It counts as functional, cell-based. In short, it runs like this: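 ECV-304 cells grown 24 h, then given fresh medium with compound at 12.5, 25, 50, 100 or 200 µM. After 0.5 h, 150 µM H2O2 added, then 6 h further incubation. Read-out is absorbance at 570 nm, mean ± SEM, n = 6. Proliferation rate = (OD compd − OD H2O2)/(OD control − OD H2O2) × 100%. EC50 derived by a pEC50 summation formula over proliferation rates.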

A short description of series [3]: Half life in human. It counts as ADME, organism-based. The following applies: in vivo.

As usually defined, the EC50 is the concentration needed to bring the measured effect to its halfway point. `Cc1nc(C)c(CN2CCN(C(=O)c3ccc(I)cc3)CC2)nc1C`: the Activity in series [1] was determined as 25.17%. The same compound came in with an EC50 in series [2] of 125 µM.
The corresponding values for `Cc1nc(C)c(CN2CCN(C(=O)C(=O)c3ccccc3)CC2)nc1C` are 26.11% and 304 µM.
For the compound `Cc1nc(C)c(CN2CCN(C(=O)c3ccccc3O)CC2)nc1C`, in series [1], the Activity came out at 16.71%. The compound further had a half-maximal effective concentration (EC50) in series [2] of 6.13 µM.
Regarding `Cc1nc(C)c(CN2CCN(S(=O)(=O)c3ccccc3)CC2)nc1C`, the Activity in series [1] was 24.49%. The compound further displayed an EC50 in series [2] of 480 µM.
On to `Cc1ccc(S(=O)(=O)N2CCN(Cc3nc(C)c(C)nc3C)CC2)cc1`, for which, in series [1], the Activity was determined as 25.13%.
`CCOC(=O)N1CCN(Cc2nc(C)c(C)nc2C)CC1`: the Activity in series [1] was 15.25%. This compound also showed an EC50 in series [2] of 76.6 µM.
For the compound `COc1cc(C(=O)N2CCN(Cc3nc(C)c(C)nc3C)CC2)cc(OC)c1OC`, the Activity in series [1] is 14.26%. In series [2], this compound had an EC50 of 88.7 µM.
On to `COc1ccc(C(=O)N2CCN(Cc3nc(C)c(C)nc3C)CC2)cc1OC`, for which the Activity in series [1] was 29.06%. The same compound gave an EC50 in series [2] of 170 µM.
The corresponding values for `Cc1nc(C)c(CN2CCN(C(=O)c3cc([N+](=O)[O-])cc([N+](=O)[O-])c3)CC2)nc1C` are 15.67% and 179 µM.
`Cc1nc(C)c(CN2CCN(C(=O)CCc3ccccc3)CC2)nc1C`: the Activity in series [1] amounted to 13.29%. For the same compound, the EC50 in series [2] came out at 150 µM.
The like results for `Cc1nc(C)c(CN2CCN(C(=O)Cc3ccccc3)CC2)nc1C` were, in that order, 25.59% and 189 µM.
Turning to `COc1cccc(/C=C/C(=O)N2CCN(Cc3nc(C)c(C)nc3C)CC2)c1OC`, the Activity in series [1] worked out at 8.78%. The compound further registered a concentration giving a half-maximal response (EC50) in series [2] of 340 µM.
As to `COc1cc(/C=C/C(=O)N2CCN(Cc3nc(C)c(C)nc3C)CC2)ccc1OC(C)=O`, the Activity in series [1] is on record as 5.84%.
Regarding `Cc1nc(C)c(CN2CCN(C(=O)c3ccccc3)CC2)nc1C`, in series [1], the Activity is 28.46%. The EC50 in series [2] is 241 µM.
For `Cc1nc(C)c(CN2CCN(C(=O)c3ccccc3Cl)CC2)nc1C`, the Activity in series [1] worked out at 27.24%. The compound also came in with an EC50 in series [2] of 161 µM.
As to `Cc1nc(C)c(CN2CCN(C(=O)c3cccc(Cl)c3)CC2)nc1C`, the Activity in series [1] amounted to 24.74%. It took 121 µM to reach a half-maximal effect in series [2] (EC50).
On to `Cc1nc(C)c(CN2CCN(C(=O)c3ccc(Cl)cc3)CC2)nc1C`, for which the Activity in series [1] stood at 25.62%. In series [2], this compound gave an EC50 of 208 µM.
Consider `Cc1nc(C)c(CN2CCN(C(=O)c3ccc(Cl)cc3Cl)CC2)nc1C`, for which the Activity in series [1] was determined as 16.08%. In series [2], this compound returned a half-maximal effective concentration (EC50) of 249 µM.
The corresponding values for `COc1ccc(OC)c(/C=C/C(=O)N2CCN(Cc3nc(C)c(C)nc3C)CC2)c1` are 9.78% and 376 µM.
For `CC(=O)Oc1ccccc1C(=O)N1CCN(Cc2nc(C)c(C)nc2C)CC1`, the Activity in series [1] is reported as 3.02%. In series [2], this compound gave an EC50 of 159 µM.
As to `Cc1nc(C)c(CN2CCN(C(=O)c3cccnc3)CC2)nc1C`, the Activity in series [1] is 5.08%. In series [2], this compound yielded an EC50 of 220 µM.
The corresponding values for `Cc1nc(C)c(CN2CCN(C(=O)c3ccncc3)CC2)nc1C` are 6.07% and 29.7 µM.
For the compound `Cc1nc(C)c(CN2CCN(C(=O)C(C)(C)Oc3ccc(Cl)cc3)CC2)nc1C`, the Activity in series [1] was 13.68%.
With `Cc1nc(C)c(CN2CCN(S(C)(=O)=O)CC2)nc1C`, the Activity in series [1] amounted to 33.51%. The EC50 in series [2] was found to be 162 µM.
Regarding `Cc1nc(C)c(CN2CCN(C(=O)CCl)CC2)nc1C`, the Activity in series [1] stood at 24.89%. This compound had an EC50 in series [2] of 148 µM.
For the compound `Cc1nc(C)c(CN2CCN(C(=O)c3ccco3)CC2)nc1C`, the Activity in series [1] was 21.76%. This compound had a concentration giving a half-maximal response (EC50) in series [2] of 37.6 µM.
Consider `COc1ccc(C(=O)N2CCN(Cc3nc(C)c(C)nc3C)CC2)cc1`, for which, in series [1], the Activity stood at 26.06%. In series [2], this compound displayed a 50% effective concentration (EC50) of 210 µM.
Turning to `Cc1nc(C)c(CN2CCN(C(=O)c3ccc([N+](=O)[O-])cc3)CC2)nc1C`, the Activity in series [1] worked out at 28.64%. Besides, in series [2], the EC50 amounted to 462 µM.
With `COc1ccc(/C=C/C(=O)N2CCN(Cc3nc(C)c(C)nc3C)CC2)cc1OC`, the Activity in series [1] amounted to 6.13%. In series [2], this compound registered an EC50 of 282 µM.
For the compound `COc1ccccc1C(=O)N1CCN(Cc2nc(C)c(C)nc2C)CC1`, in series [1], the Activity is recorded as 24.27%. The compound also came in with an EC50 in series [2] of 249 µM.
Consider `Cc1nc(C)c(CN2CCN(C(=O)/C=C/c3cccc([N+](=O)[O-])c3)CC2)nc1C`, for which the Activity in series [1] is on record as 13.07%. In series [2], this compound displayed an EC50 of 422 µM.
`Cc1nc(C)c(CN2CCN(C(=O)c3ccccc3I)CC2)nc1C`: the Activity in series [1] is listed as 25.45%. For the same compound, in series [2], the EC50 came to 67.8 µM.
Turning to `Cc1nc(C)c(CN2CCN(C(=O)Cc3ccc([N+](=O)[O-])cc3)CC2)nc1C`, in series [1], the Activity was determined as 18.24%. The compound also gave an EC50 in series [2] of 377 µM.
For orientation: half-life means how long it takes for the measured level to halve. As for `Cc1nc(C)c(C)nc1C` [LIGUSTRAZINE], the half-life in series [3] is 2.89 h. In addition, the Activity in series [1] is 7.86%. This compound yielded a concentration for a half-maximal effect (EC50) in series [2] of 154 µM.

(Values after ChEMBL document CHEMBL1153450, “Ligustrazine derivatives. Part 3: Design, synthesis and evaluation of novel acylpiperazinyl derivatives as potential cerebrocardiac vascular agents” (Bioorg Med Chem, 2009).)
